Series [1] is described as follows: AUC (0 to infinity) in mouse at 1 to 2 mg/kg, iv by LC/MS/MS analysis. To be noted: in vivo. Type of series: ADME, organism-based. The essentials: (§1)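 Male ICR mice (27 ± 5 g, n = 3) dosed iv via tail vein at 2 or 1 mg/kg in 30% PEG400/5% ethanol in water. Jugular blood (0.3 mL, heparin) sampled at set times over 24 h or more; plasma separated, acetonitrile-precipitated, drug quantified by LC/MS/MS; parameters from noncompartmental-type software estimation.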

Series [2] in a line: AUC (0 to tz) in mouse at 1 to 2 mg/kg, iv by LC/MS/MS analysis. The series is classed as ADME, organism-based. To be noted: in vivo. The essentials:
as §1

In series [3] the target is Inhibitor of nuclear factor kappa-B kinase subunit epsilon (Homo sapiens, UniProt Q14164). Description: Binding affinity to IKKE in SILAC-labeled human MDA-MB-231 cells lysate by mass spectrometry based kinAffinity assay. Type of series: subcellular. The essentials: (§2)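 Chemical proteomics: MDA-MB-231 lysate bound to matrix of immobilized broad kinase inhibitors at several densities (BC50), then competed with increasing free compound (CC50); proteins quantified by mass spectrometry, Kd via Cheng-Prusoff. Two competition formats run in parallel to check equilibrium.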
Chain of Inhibitor of nuclear factor kappa-B kinase subunit epsilon (Q14164 whole entry): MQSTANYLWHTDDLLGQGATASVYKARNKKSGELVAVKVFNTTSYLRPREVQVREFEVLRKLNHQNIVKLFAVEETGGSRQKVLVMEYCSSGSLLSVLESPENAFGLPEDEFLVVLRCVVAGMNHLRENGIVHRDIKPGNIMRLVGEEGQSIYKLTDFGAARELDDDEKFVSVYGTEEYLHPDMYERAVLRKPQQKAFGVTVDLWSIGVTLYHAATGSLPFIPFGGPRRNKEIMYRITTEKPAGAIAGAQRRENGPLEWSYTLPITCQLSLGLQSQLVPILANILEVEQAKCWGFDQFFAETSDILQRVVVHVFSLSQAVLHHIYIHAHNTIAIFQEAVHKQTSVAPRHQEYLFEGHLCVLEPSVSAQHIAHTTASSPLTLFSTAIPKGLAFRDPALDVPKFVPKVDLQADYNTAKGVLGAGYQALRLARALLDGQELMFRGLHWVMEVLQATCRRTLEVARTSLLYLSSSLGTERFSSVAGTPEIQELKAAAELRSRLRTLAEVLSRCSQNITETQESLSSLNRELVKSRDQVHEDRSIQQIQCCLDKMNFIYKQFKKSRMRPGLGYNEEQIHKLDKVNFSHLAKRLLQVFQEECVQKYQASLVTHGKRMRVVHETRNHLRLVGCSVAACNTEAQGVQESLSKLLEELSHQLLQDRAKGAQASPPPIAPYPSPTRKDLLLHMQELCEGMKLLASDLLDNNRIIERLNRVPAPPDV

A short description of series [4]: Initial plasma concentration in mouse at 1 to 2 mg/kg, iv by LC/MS/MS analysis. The series is classed as ADME, organism-based. The method in brief: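 Male ICR mice (n = 3) dosed iv via the tail vein at 2 or 1 mg/kg in 30% PEG400 and 5% ethanol in water. Jugular blood was collected into heparin and the plasma separated. Plasma levels were measured by LC/MS/MS after acetonitrile precipitation, and parameters were derived by noncompartmental software.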

The target in another series is Activin receptor type-1 (Homo sapiens, UniProt Q04771). Description: Binding affinity to ACVR1 in SILAC-labeled human MDA-MB-231 cells lysate by mass spectrometry based kinAffinity assay. The series is classed as subcellular. The essentials:
as §2

Series [5] deals with Epidermal growth factor receptor (Homo sapiens, UniProt P00533). Description: Binding affinity to EGFR in SILAC-labeled human MDA-MB-231 cells lysate by mass spectrometry based kinAffinity assay. Type of series: subcellular. The method in brief:
as §2

Series [6] addresses Tyrosine-protein kinase ABL2 (Homo sapiens, UniProt P42684). Description: Binding affinity to ABL2 in SILAC-labeled human MDA-MB-231 cells lysate by mass spectrometry based kinAffinity assay. Type of series: subcellular. The essentials:
as §2

Series [7] can be described thus: Apparent volume of distribution in mouse at 3 mg/kg, iv by LC/MS/MS analysis. Particulars: in vivo, read-out: Vz.
A short description of series [8]: Clearance in mouse at 1 to 2 mg/kg, iv by LC/MS/MS analysis. Type of series: ADME, organism-based. Particulars: in vivo.
The target in series [9] is Serine/threonine-protein kinase Nek1 (Homo sapiens, UniProt Q96PY6). Description: Binding affinity to NEK1 in SILAC-labeled human MDA-MB-231 cells lysate by mass spectrometry based kinAffinity assay. Type of series: subcellular. The method in brief:
(§3)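 MDA-MB-231 lysate applied to KinAffinity matrix of immobilized broadband kinase inhibitors at graded densities to obtain BC50 per target. Competition then run with increasing free compound to give CC50; Kd derived by Cheng-Prusoff. Two competition experiments in parallel to check equilibrium, one with lysate pre-incubated with compound before adding matrix. Quantitation by mass spectrometry.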

Series [10] concerns the target Ribosomal protein S6 kinase alpha-1 (Homo sapiens, UniProt Q15418). Description: Binding affinity to RPS6KA1 in SILAC-labeled human MDA-MB-231 cells lysate by mass spectrometry based kinAffinity assay. Type of series: subcellular. The method in brief:
as §3

Series [11] is described as follows: Permeability of the compound in 0.025 M phosphate buffer at pH 7.4 assessed drug flux level after 5 hrs by PAMPA. Particulars: pH 7.4, 5 h. Type of series: ADME. The essentials: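 PAMPA: donor at 0.5 mM in pH 7.4 0.025 M phosphate buffer, diluted from 1 mM DMSO stock. Filters are coated with 1% phosphatidylcholine in dodecane, and the acceptor is 50% DMSO in phosphate buffer. Incubated 5 h at room temperature with gentle shaking. Donor and acceptor are analyzed by HPLC-UV to calculate Papp. Three plates were run on different days.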
On the technique in general: PAMPA measures passive passage across an artificial lipid membrane.

Series [12] deals with Serine/threonine-protein kinase MARK2 (Homo sapiens, UniProt Q7KZI7). Description: Binding affinity to MARK2 in SILAC-labeled human MDA-MB-231 cells lysate by mass spectrometry based kinAffinity assay. The series is classed as subcellular. The essentials: as §2
Chain of Serine/threonine-protein kinase MARK2 (Q7KZI7 whole entry): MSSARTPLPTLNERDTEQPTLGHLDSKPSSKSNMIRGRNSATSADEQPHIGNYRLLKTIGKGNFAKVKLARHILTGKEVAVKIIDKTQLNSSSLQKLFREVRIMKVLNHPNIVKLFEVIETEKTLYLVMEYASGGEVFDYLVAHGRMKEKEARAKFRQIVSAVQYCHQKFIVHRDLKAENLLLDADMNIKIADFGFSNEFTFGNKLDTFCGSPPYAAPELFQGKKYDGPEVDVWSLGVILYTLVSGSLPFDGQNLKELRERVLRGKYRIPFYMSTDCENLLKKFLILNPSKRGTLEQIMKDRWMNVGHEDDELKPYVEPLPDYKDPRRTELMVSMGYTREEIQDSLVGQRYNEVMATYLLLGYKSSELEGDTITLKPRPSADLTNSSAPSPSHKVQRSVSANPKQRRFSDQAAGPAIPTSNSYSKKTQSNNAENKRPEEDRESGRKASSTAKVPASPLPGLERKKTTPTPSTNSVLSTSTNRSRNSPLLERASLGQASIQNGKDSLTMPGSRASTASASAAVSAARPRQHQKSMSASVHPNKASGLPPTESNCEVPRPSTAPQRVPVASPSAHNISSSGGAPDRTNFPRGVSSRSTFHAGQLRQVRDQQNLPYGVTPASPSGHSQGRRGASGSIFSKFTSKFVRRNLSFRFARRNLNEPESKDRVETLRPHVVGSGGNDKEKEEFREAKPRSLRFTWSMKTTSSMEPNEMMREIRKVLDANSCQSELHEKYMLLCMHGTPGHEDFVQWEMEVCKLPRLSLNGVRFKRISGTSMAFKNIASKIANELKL
Series [13] deals with Serine/threonine-protein kinase 3 (Homo sapiens, UniProt Q13188). Description: Binding affinity to MST2 in SILAC-labeled human MDA-MB-231 cells lysate by mass spectrometry based kinAffinity assay. The series is classed as subcellular. The essentials: as §3
Chain of Serine/threonine-protein kinase 3 (Q13188 whole entry): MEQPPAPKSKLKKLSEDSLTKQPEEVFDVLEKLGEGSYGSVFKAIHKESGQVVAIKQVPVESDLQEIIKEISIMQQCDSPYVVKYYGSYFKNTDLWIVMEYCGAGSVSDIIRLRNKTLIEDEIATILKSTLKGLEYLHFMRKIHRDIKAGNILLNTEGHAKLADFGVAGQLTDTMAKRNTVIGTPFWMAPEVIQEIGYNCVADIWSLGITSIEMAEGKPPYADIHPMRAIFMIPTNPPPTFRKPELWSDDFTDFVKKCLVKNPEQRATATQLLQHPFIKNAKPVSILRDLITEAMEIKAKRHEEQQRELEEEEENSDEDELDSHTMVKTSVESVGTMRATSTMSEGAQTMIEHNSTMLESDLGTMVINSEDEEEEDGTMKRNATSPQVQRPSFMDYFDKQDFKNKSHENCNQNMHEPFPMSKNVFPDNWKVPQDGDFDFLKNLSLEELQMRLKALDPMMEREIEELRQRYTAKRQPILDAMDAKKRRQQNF
Series [14] can be described thus: Apparent permeability from basolateral to apical side in human Caco2 cells at 10 uM after 2 hrs by LC-MS/MS analysis. Type of series: ADME, cell-based. Particulars: Caco-2. The essentials: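 Caco-2 cells differentiated three weeks in 96-well format, monolayer integrity checked by Lucifer yellow transport. Compound at 10 µM for 2 h; apical buffer HBSS/10 mM HEPES/glucose pH 6.5 with 100 µM Lucifer yellow, basolateral buffer pH 7.4. Papp = (dQ/dt)/C0A; efflux ratio Papp(B→A)/Papp(A→B).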
In general terms: Caco-2 cells form a polarised layer with tight junctions and transporters.

For a further series, the system named is MDA-MB-231. Description: Antimetastatic activity against human MDA-MB-231 cells xenografted in mouse assessed as reduction in lymph node metastasis at 30 mg/kg, ip bid measured 3 times per week starting at day 12 by hematoxylin and eosin staining based assay relative to control. The series is classed as functional. Set-up: scale not given: the % may be the effect or the level left. The essentials:
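Female SCID/Beige mice inoculated with 2 x 10^6 MDA-MB-231 cells in HBSS:Matrigel (1:1) into third mammary fat pad under ketamine/xylazine. Test agent 30 mg/kg ip twice daily (12 h apart) in PEG400/H2O 70:30, or paclitaxel 10 mg/kg iv three times weekly; 10 mice/group. Tumors measured three times weekly from day 12; lungs and lymph nodes excised, formalin-fixed, nodes H&E-scored (mean ± SEM).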
On the technique in general: Xenograft models place foreign cells or tissue in a host animal.

For series [15], the target named is Tyrosine-protein kinase SYK (Homo sapiens) (UniProt P43405). Description: Inhibition of SYK (unknown origin) using fluorescence labeled peptide as substrate at 10 uM by IMAP assay. The essentials: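 Kinase selectivity profiling, run by a contract lab, with the test compound at 10 µmol/L in triplicate. In the IMAP format, the kinase phosphorylates a fluorescently labelled substrate peptide in solution. A binding solution of trivalent metal-based nanoparticles is then added to capture the phosphopeptide, and the drop in rotational speed is read as fluorescence polarization. Results are given as percent inhibition of each kinase.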

For series [16], the target named is Tyrosine-protein kinase CSK (Homo sapiens, UniProt P41240). Description: Inhibition of CSK (unknown origin) using fluorescently-labeled peptide as substrate at 10 uM by IMAP fluorescence polarization assay.
The target in series [17] is Receptor-type tyrosine-protein kinase FLT3 (Homo sapiens) (UniProt P36888). Description: Inhibition of FLT3 (unknown origin) using biotinylated peptide as substrate at 10 uM by TR-FRET assay.
The nature of series [18]: Toxicity in mouse allografted with AXL expressing mouse MXT cells assessed as weight loss at 15 mg/kg, ip qd administered 21 consecutive days. The series is classed as organism-based. To be noted: in vivo.
In series [19] the target is Dual specificity mitogen-activated protein kinase kinase 5 (Homo sapiens, UniProt Q13163). Description: Binding affinity to MAP2K5 in SILAC-labeled human MDA-MB-231 cells lysate by mass spectrometry based kinAffinity assay. Type of series: subcellular. The essentials:
as §2

The next series has as its target TGF-beta receptor type-1 (Homo sapiens, UniProt P36897). Description: Binding affinity to TGFBR1 in SILAC-labeled human MDA-MB-231 cells lysate by mass spectrometry based kinAffinity assay. The series is classed as subcellular. The method in brief:
as §3

The values that follow come from ChEMBL document CHEMBL4371006, “Discovery of N-[4-(Quinolin-4-yloxy)phenyl]benzenesulfonamides as Novel AXL Kinase Inhibitors” (J Med Chem, 2018).

Activity calls are given as the source filed them. The calls are words filed in the database; no cut-off is given here. Some results are limits rather than exact numbers.

Chain of Ribosomal protein S6 kinase alpha-1 (Q15418 whole entry): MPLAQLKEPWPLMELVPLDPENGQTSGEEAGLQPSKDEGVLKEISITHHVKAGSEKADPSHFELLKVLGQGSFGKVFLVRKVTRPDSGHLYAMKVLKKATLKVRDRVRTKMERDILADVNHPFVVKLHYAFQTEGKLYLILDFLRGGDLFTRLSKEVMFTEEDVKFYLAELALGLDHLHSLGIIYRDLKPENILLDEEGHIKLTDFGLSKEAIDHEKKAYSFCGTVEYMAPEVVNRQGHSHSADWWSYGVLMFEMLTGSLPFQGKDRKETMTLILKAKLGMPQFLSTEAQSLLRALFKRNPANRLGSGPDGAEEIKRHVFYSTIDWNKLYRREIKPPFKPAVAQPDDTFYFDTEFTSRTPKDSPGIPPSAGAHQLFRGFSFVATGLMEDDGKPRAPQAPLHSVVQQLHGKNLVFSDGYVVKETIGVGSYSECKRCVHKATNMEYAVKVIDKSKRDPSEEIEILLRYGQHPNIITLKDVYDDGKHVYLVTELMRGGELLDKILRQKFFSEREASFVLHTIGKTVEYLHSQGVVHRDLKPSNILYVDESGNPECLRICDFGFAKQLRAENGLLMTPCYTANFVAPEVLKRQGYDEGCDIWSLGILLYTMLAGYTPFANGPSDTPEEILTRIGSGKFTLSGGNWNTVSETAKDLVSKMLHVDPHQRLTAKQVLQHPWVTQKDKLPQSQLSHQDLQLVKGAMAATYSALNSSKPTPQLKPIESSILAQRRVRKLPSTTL
Chain of Activin receptor type-1 (Q04771 whole entry): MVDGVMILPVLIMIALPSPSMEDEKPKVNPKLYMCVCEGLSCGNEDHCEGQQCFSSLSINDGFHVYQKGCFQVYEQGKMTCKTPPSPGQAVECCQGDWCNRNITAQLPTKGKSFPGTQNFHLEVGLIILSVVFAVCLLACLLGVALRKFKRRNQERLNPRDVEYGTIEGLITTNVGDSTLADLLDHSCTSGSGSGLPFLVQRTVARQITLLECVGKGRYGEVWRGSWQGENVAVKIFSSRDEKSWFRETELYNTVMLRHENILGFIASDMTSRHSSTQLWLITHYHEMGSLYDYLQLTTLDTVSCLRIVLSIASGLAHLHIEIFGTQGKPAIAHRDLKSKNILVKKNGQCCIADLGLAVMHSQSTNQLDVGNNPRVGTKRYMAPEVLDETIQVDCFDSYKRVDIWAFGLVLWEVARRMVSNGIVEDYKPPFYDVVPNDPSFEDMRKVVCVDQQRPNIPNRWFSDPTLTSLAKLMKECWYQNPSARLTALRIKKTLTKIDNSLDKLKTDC
Chain of Epidermal growth factor receptor (P00533 whole entry): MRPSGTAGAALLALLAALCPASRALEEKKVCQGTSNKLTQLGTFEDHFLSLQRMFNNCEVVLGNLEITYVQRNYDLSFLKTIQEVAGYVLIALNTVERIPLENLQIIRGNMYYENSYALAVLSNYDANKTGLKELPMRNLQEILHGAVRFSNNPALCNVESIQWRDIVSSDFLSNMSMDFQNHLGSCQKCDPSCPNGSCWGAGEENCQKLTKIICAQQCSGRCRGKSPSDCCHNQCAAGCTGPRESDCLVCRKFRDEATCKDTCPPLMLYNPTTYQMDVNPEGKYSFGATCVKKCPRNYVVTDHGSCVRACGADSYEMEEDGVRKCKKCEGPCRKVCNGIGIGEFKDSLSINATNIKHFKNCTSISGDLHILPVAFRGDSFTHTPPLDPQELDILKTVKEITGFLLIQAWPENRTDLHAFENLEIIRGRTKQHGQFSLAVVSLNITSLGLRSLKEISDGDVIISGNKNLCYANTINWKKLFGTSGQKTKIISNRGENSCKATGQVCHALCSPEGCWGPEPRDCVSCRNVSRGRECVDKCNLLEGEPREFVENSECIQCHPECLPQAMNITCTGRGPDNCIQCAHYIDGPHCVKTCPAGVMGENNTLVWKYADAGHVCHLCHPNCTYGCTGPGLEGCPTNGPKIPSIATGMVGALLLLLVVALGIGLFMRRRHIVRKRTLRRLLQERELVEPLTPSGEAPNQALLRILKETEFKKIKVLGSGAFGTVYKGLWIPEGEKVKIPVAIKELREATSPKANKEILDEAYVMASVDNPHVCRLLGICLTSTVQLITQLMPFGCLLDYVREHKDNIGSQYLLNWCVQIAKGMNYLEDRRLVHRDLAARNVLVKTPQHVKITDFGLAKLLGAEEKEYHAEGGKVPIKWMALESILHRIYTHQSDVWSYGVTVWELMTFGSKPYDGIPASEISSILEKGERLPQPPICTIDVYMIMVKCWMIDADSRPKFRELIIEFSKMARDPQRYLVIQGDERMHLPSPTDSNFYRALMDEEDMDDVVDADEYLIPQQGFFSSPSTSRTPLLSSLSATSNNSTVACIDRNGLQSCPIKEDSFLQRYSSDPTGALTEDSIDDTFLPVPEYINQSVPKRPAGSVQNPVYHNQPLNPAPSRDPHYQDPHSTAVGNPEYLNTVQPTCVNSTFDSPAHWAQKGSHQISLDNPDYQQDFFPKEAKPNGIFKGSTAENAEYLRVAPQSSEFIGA
Chain of TGF-beta receptor type-1 (P36897 whole entry): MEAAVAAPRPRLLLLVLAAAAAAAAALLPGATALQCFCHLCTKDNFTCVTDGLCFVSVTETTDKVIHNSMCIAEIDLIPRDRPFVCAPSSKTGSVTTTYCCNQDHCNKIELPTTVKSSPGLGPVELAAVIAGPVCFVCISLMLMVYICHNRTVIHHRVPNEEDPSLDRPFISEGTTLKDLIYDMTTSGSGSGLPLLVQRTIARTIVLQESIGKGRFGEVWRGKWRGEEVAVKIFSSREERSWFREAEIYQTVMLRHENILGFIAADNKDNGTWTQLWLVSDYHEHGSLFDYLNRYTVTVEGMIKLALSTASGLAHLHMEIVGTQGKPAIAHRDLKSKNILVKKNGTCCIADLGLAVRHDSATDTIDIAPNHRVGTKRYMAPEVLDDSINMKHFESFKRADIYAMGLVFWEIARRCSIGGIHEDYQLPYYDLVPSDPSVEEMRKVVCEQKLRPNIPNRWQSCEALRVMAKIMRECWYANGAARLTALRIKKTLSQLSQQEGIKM

Regarding `COc1cc2c(Oc3ccc(NS(=O)(=O)c4cc(F)ccc4F)cc3F)ccnc2cc1OCCCN1CCN(C)CC1`, the AUC(0-inf) (commonly total exposure, with the tail of the curve extrapolated) in [1] is 2650 ng·h/mL. Moreover, the AUC (as a rule, concentration integrated over time) in [2] came to 1430 ng·h/mL. Also, the “Kd(free)” value in series [3] was found to be 282 nM; on Activin receptor type-1, 52 nM; in series [5] it was 122 nM; in [6], 71 nM; in series [9], 5146 nM; in series [10], 3152 nM. Further, the “Kd(free)” value is 4455 nM in series [12] and > 6454 nM in [13]. In series [4], this compound yielded a C0 of 310 ng/mL. The Vd in series [7] was determined as 10.2 L/kg. For the same compound, the clearance (usually the volume of plasma or blood freed of the substance per unit of time) in series [8] is 6.67 mL/min/kg. The permeability in series [11] amounted to 24.3%. Besides, the apparent permeability from basolateral to apical (Papp B→A) – broadly, how fast a substance crosses the layer from the basolateral side – at 2 h, 10 µM in series [14] was determined as 17 ×10⁻⁶ cm/s. Besides, the Activity in the series on MDA-MB-231 was 14.3%.

Regarding `COc1cc2c(Oc3ccc(NS(=O)(=O)c4ccccc4C(F)(F)F)cc3F)ccnc2cc1OCCCN1CCN(C)CC1`, the inhibition entry in series [15], in [16] and in series [17] was “Active” each time.

In series [1], `COc1cc2c(Oc3ccc(NS(=O)(=O)c4cc(F)ccc4F)cc3F)ccnc2cc1OCCCN1CCCC(C)C1` (stereo unspecified) gave an area under the curve AUC(0-inf) of 1400 ng·h/mL. The AUC in series [2] came out at 669 ng·h/mL. The C0 in series [4] amounted to 216 ng/mL. Also, the clearance in [8] was 11.7 mL/min/kg. In addition, the Activity entry in [18] is on record as “Non-Toxic”. Besides, the permeability in series [11] came to 46.1%. In [14], the apparent permeability from basolateral to apical (Papp B→A) at 2 h, 10 µM was found to be 14.6 ×10⁻⁶ cm/s.

Consider `COc1cc2c(Oc3ccc(NS(=O)(=O)c4c(F)cccc4F)cc3F)ccnc2cc1OCCCN1CCN(C)CC1`, for which the “Kd(free)” value in series [3] was 122 nM; at Activin receptor type-1 it was > 70 nM; in series [5], 16 nM; in series [6], 16 nM; in series [9] it was 5043 nM; in series [10] it was 5474 nM. Moreover, the “Kd(free)” value in [19] is 539 nM; at TGF-beta receptor type-1, 205 nM; in series [12], 7086 nM; in [13] it was 5223 nM.
